In ChEMBL document CHEMBL1135826, “Antimicrobial peptides: synthesis and antibacterial activity of linear and cyclic drosocin and apidaecin 1b analogues” (2002) one finds MIC data, which are given here for five molecules.

In brackets after ≈: the same amount, converted by molar mass. Where a SMILES comes first, the peptide text is derived from it. The star is where a group is joined. X2 = CC(=O)N[C@@H]1[C@@H](O)[C@H](O)[C@@H](CO)O[C@@H]1*; βGal = OC[C@H]1O[C@@H](*)[C@H](O)[C@@H](O)[C@H]1O; X1 = OC[C@H]1O[C@H](*)[C@H](O)[C@@H](O)[C@H]1O

The test system of experiment [1] is Escherichia coli. Kind of experiment: Minimum inhibitory concentration (lowest peptide concentration) required to prevent visible bacterial growth after 18 hr of incubation at 37 C in Mueller-Hinton broth against Escherichia coli ML-35. In kind it is functional. The essentials:
(§1)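 Broth microdilution susceptibility test per NCCLS guidelines, in Mueller–Hinton broth with about 1.5–2.0 × 10^5 CFU/mL inoculum. Plates were incubated 18 h at 37 °C. MIC was taken as the lowest peptide concentration with no visible growth. Strains were ATCC strains or clinical isolates; E. coli O18:K1:H7 Bort is an encapsulated isolate from neonatal spinal fluid, and the S. aureus isolate is MRSA.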

Experiment [2] has as its system Acinetobacter baumannii. Kind of experiment: Minimum inhibitory concentration (lowest peptide concentration) required to prevent visible bacterial growth after 18 hr of incubation at 37 C in Mueller-Hinton broth against Acinetobacter baumannii 118A. Format: functional. The essentials: as §1
Experiment [3] concerns Staphylococcus epidermidis. As to the kind of experiment: Minimum inhibitory concentration (lowest peptide concentration) required to prevent visible bacterial growth after 18 hr of incubation at 37 C in Mueller-Hinton broth against Staphylococcus epidermidis 4. Format: functional. The essentials: as §1
For experiment [4], the system named is Escherichia coli. Kind of experiment: Minimum inhibitory concentration (lowest peptide concentration) required to prevent visible bacterial growth after 18 hr of incubation at 37 C in Mueller-Hinton broth against Escherichia coli D22. In kind it is functional. The essentials: as §1
In experiment [5] the test system is Staphylococcus aureus. As to the kind of experiment: Minimum inhibitory concentration (lowest peptide concentration) required to prevent visible bacterial growth after 18 hr of incubation at 37 C in Mueller-Hinton broth against Staphylococcus aureus G. In kind it is functional. The essentials: as §1
Experiment [6] deals with Salmonella typhimurium. As to the kind of experiment: Minimum inhibitory concentration (lowest peptide concentration) required to prevent visible bacterial growth after 18 hr of incubation at 37 C in Mueller-Hinton broth against Salmonella Typhimurium ATCC 14028. The conditions noted are these: Salmonella enterica. In kind it is functional, Salmonella enterica subsp. enterica serovar Typhimurium. The gist of the method:
as §1

In experiment [7] the test system is Salmonella enteritidis. Kind of experiment: Minimum inhibitory concentration (lowest peptide concentration) required to prevent visible bacterial growth after 18 hr of incubation at 37 C in Mueller-Hinton broth against Salmonella enteritidis D5. Conditions: Salmonella enterica.
The subject of experiment [8] is Pseudomonas aeruginosa. Kind of experiment: Minimum inhibitory concentration (lowest peptide concentration) required to prevent visible bacterial growth after 18 hr of incubation at 37 C in Mueller-Hinton broth against Pseudomonas aeruginosa ATCC 27853. Format: functional. The conditions noted are these: ATCC 27853, 18 h. The gist of the method: as §1
The subject of experiment [9] is Escherichia coli. As to the kind of experiment: Minimum inhibitory concentration (lowest peptide concentration) required to prevent visible bacterial growth after 18 hr of incubation at 37 C in Mueller-Hinton broth against Escherichia coli O18:K1:H7. In kind it is functional. The gist of the method:
as §1

The subject of experiment [10] is Escherichia coli. Kind of experiment: Minimum inhibitory concentration (lowest peptide concentration) required to prevent visible bacterial growth after 18 hr of incubation at 37 C in Mueller-Hinton broth against Escherichia coli ATCC 25922. In kind it is functional. The conditions noted are these: ATCC 25922, 18 h. The gist of the method:
as §1

For experiment [11], the system named is Klebsiella pneumoniae. Kind of experiment: Minimum inhibitory concentration (lowest peptide concentration) required to prevent visible bacterial growth after 18 hr of incubation at 37 C in Mueller-Hinton broth against Klebsiella pneumoniae 22. Format: functional. The essentials:
as §1

Experiment [12] relates to Klebsiella pneumoniae. Kind of experiment: Minimum inhibitory concentration (lowest peptide concentration) required to prevent visible bacterial growth after 18 hr of incubation at 37 C in Mueller-Hinton broth against Klebsiella pneumoniae 79. Format: functional. The essentials: as §1
The subject of experiment [13] is Escherichia coli. As to the kind of experiment: Minimum inhibitory concentration (lowest peptide concentration) required to prevent visible bacterial growth after 18 hr of incubation at 37 C in Mueller-Hinton broth against Escherichia coli D21. Format: functional. The essentials: as §1
For experiment [14], the system named is Salmonella enteritidis. As to the kind of experiment: Minimum inhibitory concentration (lowest peptide concentration) required to prevent visible bacterial growth after 18 h of incubation at 37 C in Mueller-Hinton broth against […]. In kind it is functional, Salmonella enterica subsp. enterica serovar Enteritidis. The conditions noted are these: Salmonella enterica. The gist of the method:
as §1

Take `CC[C@H](C)[C@H](NC(=O)[C@@H]1CCCN1C(=O)[C@H](CCCN=C(N)N)NC(=O)[C@@H]1CCCN1C(=O)[C@H](Cc1c[nH]cn1)NC(=O)[C@H](CO)NC(=O)[C@@H](NC(=O)[C@@H]1CCCN1C(=O)[C@H](CCCN=C(N)N)NC(=O)[C@@H]1CCCN1C(=O)[C@H](CO)NC(=O)[C@H](Cc1ccc(O)cc1)NC(=O)[C@@H]1CCCN1C(=O)[C@H](CCCN=C(N)N)NC(=O)[C@@H]1CCCN1C(=O)[C@H](CCCCN)NC(=O)CN)[C@@H](C)O[C@H]1O[C@H](CO)[C@H](O)[C@H](O)[C@H]1O)C(=O)N[C@@H](CCCN=C(N)N)C(=O)N[C@H](C(=O)O)C(C)C` (H-GKPRPYSPRPT(X1)SHPRPIRV-OH): the MIC in [1] is 2 µM (≈ 4.72 µg/mL); in experiment [2], over 128 µM; in [3] it was over 64 µM; in experiment [4] it was 2 µM (≈ 4.72 µg/mL); in experiment [5] it was over 64 µM; in experiment [6], 8 µM (≈ 18.9 µg/mL). In addition, the MIC in experiment [7] was 2 µM (≈ 4.72 µg/mL); in [8], over 128 µM; in experiment [9], 2 µM (≈ 4.72 µg/mL); in experiment [10], 2 µM (≈ 4.72 µg/mL); in experiment [11], 32 µM (≈ 75.5 µg/mL); in [12], 32 µM (≈ 75.5 µg/mL). Besides, the minimum inhibitory concentration (MIC) in experiment [13] is over 64 µM; in [14] it was 4 µM (≈ 9.44 µg/mL).

Turning to `CC[C@H](C)[C@H](NC(=O)[C@@H]1CCCN1C(=O)[C@H](CCCN=C(N)N)NC(=O)[C@@H]1CCCN1C(=O)[C@H](Cc1c[nH]cn1)NC(=O)[C@H](CO)NC(=O)[C@@H](NC(=O)[C@@H]1CCCN1C(=O)[C@H](CCCN=C(N)N)NC(=O)[C@@H]1CCCN1C(=O)[C@H](CO)NC(=O)[C@H](Cc1ccc(O)cc1)NC(=O)[C@@H]1CCCN1C(=O)[C@H](CCCN=C(N)N)NC(=O)[C@@H]1CCCN1C(=O)[C@H](CCCCN)NC(=O)CN)[C@@H](C)O[C@H]1O[C@H](CO)[C@@H](O)[C@H](O)[C@H]1NC(C)=O)C(=O)N[C@@H](CCCN=C(N)N)C(=O)N[C@H](C(=O)O)C(C)C` (H-GKPRPYSPRPT(X2)SHPRPIRV-OH), the MIC is 1 µM (≈ 2.4 µg/mL) in experiment [1]; over 128 µM in experiment [2]; over 64 µM in [3]; 1 µM (≈ 2.4 µg/mL) in [4]; over 64 µM in [5]; 2 µM (≈ 4.8 µg/mL) in experiment [6]. The minimal inhibitory concentration (MIC) in experiment [7] was 1 µM (≈ 2.4 µg/mL); in [8], over 128 µM; in experiment [9] it was 1 µM (≈ 2.4 µg/mL); in [10] it was 1 µM (≈ 2.4 µg/mL); in [11], 4 µM (≈ 9.61 µg/mL); in experiment [12], 8 µM (≈ 19.2 µg/mL). Also, the MIC amounted to 8 µM (≈ 19.2 µg/mL) in experiment [13] and 2 µM (≈ 4.8 µg/mL) in [14].

In the case of `CC[C@H](C)[C@H](NC(=O)[C@@H]1CCCN1C(=O)[C@H](CCCN=C(N)N)NC(=O)[C@@H]1CCCN1C(=O)[C@H](Cc1c[nH]cn1)NC(=O)[C@H](CO)NC(=O)[C@@H](NC(=O)[C@@H]1CCCN1C(=O)[C@H](CCCN=C(N)N)NC(=O)[C@@H]1CCCN1C(=O)[C@H](CO)NC(=O)[C@H](Cc1ccc(O)cc1)NC(=O)[C@@H]1CCCN1C(=O)[C@H](CCCN=C(N)N)NC(=O)[C@@H]1CCCN1C(=O)[C@H](CCCCN)NC(=O)CN)[C@@H](C)O[C@@H]1O[C@H](CO)[C@H](O)[C@H](O)[C@H]1O)C(=O)N[C@@H](CCCN=C(N)N)C(=O)N[C@H](C(=O)O)C(C)C` (H-GKPRPYSPRPT(βGal)SHPRPIRV-OH), the MIC in experiment [1] was 1 µM (≈ 2.36 µg/mL); in experiment [2] it was over 128 µM; in experiment [3] it was over 64 µM; in experiment [4] it was 2 µM (≈ 4.72 µg/mL); in [5], over 64 µM; in experiment [6] it was 8 µM (≈ 18.9 µg/mL). Further, the MIC in experiment [7] is 4 µM (≈ 9.44 µg/mL); in experiment [8], over 128 µM; in [9] it was 2 µM (≈ 4.72 µg/mL); in experiment [10], 4 µM (≈ 9.44 µg/mL); in [11] it was 16 µM (≈ 37.8 µg/mL); in experiment [12], 8 µM (≈ 18.9 µg/mL). The MIC in experiment [13] is over 64 µM; in [14], 4 µM (≈ 9.44 µg/mL).

On to `CC[C@H](C)[C@H](NC(=O)[C@H](Cc1ccc(O)cc1)NC(=O)[C@@H](NC(=O)[C@@H]1CCCN1C(=O)[C@H](CCCN=C(N)N)NC(=O)[C@H](CC(N)=O)NC(=O)[C@H](CC(N)=O)NC(=O)CN)C(C)C)C(=O)N1CCC[C@H]1C(=O)N[C@@H](CCC(N)=O)C(=O)N1CCC[C@H]1C(=O)N[C@@H](CCCN=C(N)N)C(=O)N1CCC[C@H]1C(=O)N[C@H](C(=O)N1CCC[C@H]1C(=O)N[C@@H](Cc1c[nH]cn1)C(=O)N1CCC[C@H]1C(=O)N[C@@H](CCCN=C(N)N)C(=O)N[C@@H](CC(C)C)C(=O)O)[C@@H](C)O[C@H]1O[C@H](CO)[C@@H](O)[C@H](O)[C@H]1NC(C)=O` (H-GNNRPVYIPQPRPT(X2)PHPRL-OH), for which the MIC in experiment [1] was 32 µM (≈ 77.2 µg/mL); in experiment [2], over 128 µM; in experiment [3], over 64 µM; in [4] it was 32 µM (≈ 77.2 µg/mL); in experiment [5] it was over 64 µM; in [6], 64 µM (≈ 154 µg/mL). The MIC in experiment [7] is 64 µM (≈ 154 µg/mL); in experiment [8] it was over 128 µM; in experiment [9], 64 µM (≈ 154 µg/mL); in experiment [10], 32 µM (≈ 77.2 µg/mL); in experiment [11] it was over 128 µM; in experiment [12] it was over 128 µM. Besides, the MIC in experiment [13] and in [14] was over 64 µM throughout.

As to `CC[C@H](C)[C@H](NC(=O)[C@@H]1CCCN1C(=O)[C@H](CCCN=C(N)N)NC(=O)[C@@H]1CCCN1C(=O)[C@H](Cc1c[nH]cn1)NC(=O)[C@@H]1CSSC[C@H](NC(=O)[C@H](Cc2ccc(O)cc2)NC(=O)[C@@H]2CCCN2C(=O)[C@H](CCCN=C(N)N)NC(=O)[C@@H]2CCCN2C(=O)[C@H](CCCCN)NC(=O)CN)C(=O)N2CCC[C@H]2C(=O)N[C@@H](CCCN=C(N)N)C(=O)N2CCC[C@H]2C(=O)N[C@@H]([C@@H](C)O)C(=O)N1)C(=O)N[C@@H](CCCN=C(N)N)C(=O)N[C@H](C(=O)O)C(C)C` (HELM PEPTIDE1{G.K.P.R.P.Y.C.P.R.P.T.C.H.P.R.P.I.R.V}$PEPTIDE1,PEPTIDE1,7:R3-12:R3$$$V2.0), the MIC in experiment [1], in experiment [2], in experiment [3], in experiment [4], in experiment [5] and in [6] was over 64 µM throughout. For the same molecule, the MIC in [7], in [8], in [9], in [10], in [11] and in [12] was over 64 µM each time. Besides, the MIC in experiment [13] and in experiment [14] was over 64 µM throughout.
